# Compound activity deposited in PubChem BioAssay by Sanford-Burnham Center for Chemical Genomics.
# Apaf1 inhib = blocks human Apaf-1 apoptosome activity | O14727 | AID 489030 | inhibition, % at 20 µM | reconstituted apoptosome caspase-3 activity, DEVD-Rh110 fluorescence | actives 0.71% (n = 330,000); active means inhibition of at least 40% at 20 µM
#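 Assay system: Apoptosome proteins | Medium: pH 7.5 Hepes buffer with CHAPS, BSA, DTT | Also added: Cytochrome c and DEVD-Rh110 substrate | Times: 30 min plus 50 min, RT | Detection: Rhodamine 110 fluorescence at Ex 480/Em 540 nm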
# SENP6 inh = inhibitors of human SENP6 protease. Recombinant SENP6 catalytic domain, aminoluciferin luminescence. actives 1.8% (n = 330,000). inhibition, % at 10 µM. Q9GZR1;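 active means inhibition above about 50% at the single tested dose, limit read from the data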
# SENP8 block-1 = inhibitors of human SENP8 protease; actives 0.64% (n = 360,000); Q96LD8; inhibition, % at 20 µM; recombinant SENP8, Nedd8 substrate fluorescence; in the data active means inhibition mostly above about 40%, no sharp cut-off; inactive means mostly below about 27%
# Target sequence (Q96LD8 whole entry, looked up): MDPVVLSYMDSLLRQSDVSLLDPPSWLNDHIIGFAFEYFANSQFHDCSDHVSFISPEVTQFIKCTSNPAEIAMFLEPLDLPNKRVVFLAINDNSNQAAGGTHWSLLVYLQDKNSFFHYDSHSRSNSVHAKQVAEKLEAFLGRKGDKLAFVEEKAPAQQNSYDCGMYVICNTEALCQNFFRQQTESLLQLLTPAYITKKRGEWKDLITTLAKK
# SENP8 block-2 = SENP8 protease inhibition; purified SENP8, Z-RLRGG-aminoluciferin cleavage, luminescence; inhibition, % at 10 µM; actives 1.2% (n = 330,000); in the data active means inhibition above about 50%
# SENP1 inh = inhibitors of human SENP1 SUMO protease catalytic domain. recombinant SENP1 catalytic domain, CyPet-SUMO1-YPet FRET cleavage. Q9P0U3. inhibition, % at 10 µM. AID 624204. actives 0.21% (n = 360,000);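 active means inhibition at least 30% at 10 µM, raw YFP signal under a set limit, fluorescence ratio 0.5 to 1.5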
# Target sequence (Q9P0U3 419-644 limits assumed): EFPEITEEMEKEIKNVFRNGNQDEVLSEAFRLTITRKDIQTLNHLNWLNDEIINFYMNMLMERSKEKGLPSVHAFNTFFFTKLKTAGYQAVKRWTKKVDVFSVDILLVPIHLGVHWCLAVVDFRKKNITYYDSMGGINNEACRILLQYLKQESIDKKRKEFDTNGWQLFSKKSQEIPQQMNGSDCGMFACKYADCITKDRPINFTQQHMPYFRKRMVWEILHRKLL
#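 Assay system: hSENP1 catalytic domain, recombinant. Amount: SENP1 enzyme, 20 pM final. Schedule: 50 min reaction, RT, dark. Technique: FRET, CFP and YFP emission. Control set: no-enzyme wells low, DMSO-plus-enzyme wells high control.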
# SENP7 inh = blocks the human protease SENP7 | recombinant SENP7, Z-RLRGG-aminoluciferin luminescence, 40 min | inhibition, % at 5 µM | AID 434973 | actives 1.5% (n = 330,000);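 active means inhibition above about 50% at the single test dose, limit read from the data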
# SENP8 confirm = human SENP8 inhibition, confirmed; shares compounds with SENP7 inh; Recombinant SENP8, Z-RLRGG-aminoluciferin luminescence, 60 min; inhibition, % at 12.5 µM; actives 40% (n = 6,200); AID 488912;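 active means mean inhibition across replicates above about 50%, limit read from the data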
# SENP6 confirm = confirmation of human SENP6 protease inhibitors; shares compounds with SENP7 inh; actives 58% (n = 6,200); inhibition, % at 12.5 µM; recombinant SENP6, Z-RLRGG-aminoluciferin luminescence
# SENP7 conf = confirmation of human SENP7 protease inhibitors | recombinant SENP7, Z-RLRGG-aminoluciferin luminescence, 40 min | inhibition, % at 12.5 µM | actives 69% (n = 6,200) | shares compounds with SENP7 inh
# Casp3 SENP sel = caspase-3 inhibition (SENP selectivity assay); shares compounds with SENP7 inh; purified caspase-3, Z-DEVD-aminoluciferin luminescence, 60 min; inhibition, % at 12.5 µM; actives 60% (n = 6,200);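 active means mean inhibition above about 50%, limit read from the data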
# Target sequence (P42574 28-227 limits assumed): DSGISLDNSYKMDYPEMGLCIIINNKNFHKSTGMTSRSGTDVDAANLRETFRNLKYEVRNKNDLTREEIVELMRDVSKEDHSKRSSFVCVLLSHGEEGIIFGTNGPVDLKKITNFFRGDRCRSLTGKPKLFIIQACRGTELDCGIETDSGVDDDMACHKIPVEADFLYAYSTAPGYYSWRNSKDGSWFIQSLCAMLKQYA
# SENP luc ctr = luminescence interference (SENP counter-screen); inhibition, % at 12.5 µM; actives 39% (n = 6,200); Pre-incubated SENP8/Z-RLRGG-aminoluciferin, luciferase luminescence interference; AID 488919; shares compounds with SENP7 inh;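 active means mean inhibition above about 50% when retested at one dose, limit read from the data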
# Numbers stand for hits; n = inactive; x = no result shown. Shown are actives, neighbours in structure and some others; about 2.9% of the full set was active somewhere.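 How the source made its calls, unless noted: active means mean inhibition above about 50% in the one-dose retest (limit read from the data); inactive means the rest.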
SMILES,Apaf1 inhib,SENP6 inh,SENP8 block-1,SENP8 block-2,SENP1 inh,SENP7 inh,SENP8 confirm,SENP6 confirm,SENP7 conf,Casp3 SENP sel,SENP luc ctr
COc1ccc(CCNC(=O)c2ccc3c(c2)OCCO3)cc1,n,n,n,n,n,n,x,x,x,x,x
COc1cc(C)c(NC(=O)C2CCN(S(=O)(=O)c3cccs3)CC2)cc1OC,n,n,n,n,n,n,x,x,x,x,x
O=C(Nc1ccc2nc3ccccc3nc2c1)c1ccccc1,x,x,n,x,n,x,x,x,x,x,x
COCCCN1C(=O)C(CC(=O)NC2CCCC2)CC(C(=O)N(C(C)C)C(C)C)=C1C (centres undefined),x,x,n,x,n,x,x,x,x,x,x
O=C(O)CN1C(=O)/C(=C\c2ccc(OC(=O)c3ccco3)cc2)SC1=S,n,71.3,n,59.0,39.3,n,66.5,62.5,79.0,83.4,68.9
O=C(O)CN1C(=O)/C(=C\c2cccc(OC(=O)c3ccco3)c2)SC1=S,n,n,n,n,n,n,x,x,x,x,x
O=C(Nc1ccccc1)c1cc2ccc3ccccc3c2s1,n,n,n,n,n,69,n,n,n,n,n
COc1cccc(NC(=O)N(C)C[C@H]2OCc3cnnn3CCCC(=O)N([C@H](C)CO)C[C@@H]2C)c1,x,x,n,x,n,x,x,x,x,x,x
O=C(Nc1ccccc1)c1ccc(-c2ccccc2)s1,n,n,n,n,n,84,n,n,n,67,n
O=C(Nc1ccc2c(c1)OCCO2)c1ccco1,n,n,n,n,n,54,n,n,75,80,53
Cc1cccc(CSc2nc3c(cc2C#N)CCC3)c1,n,n,n,n,n,n,x,x,x,x,x
CCOc1ccc(Br)cc1S(=O)(=O)NC1=NCCCCC1,n,n,n,n,n,n,x,x,x,x,x
O=[N+]([O-])c1ccc(N/N=C/c2cccc(O)c2O)cc1,n,78,n,59,n,n,n,n,84,n,68
C1=CC2=NC34CCCCC3CC3=C(CCCC3)N4C2=CC1=NC1CCCCC1 (centres undefined),n,51.2,n,n,n,n,n,n,n,n,n
COc1ccc(N(C)S(=O)(=O)c2c(C)noc2C)c(OC)c1,n,n,n,n,n,n,x,x,x,x,x
CCOc1cccc(/C=C/c2ccc3cccc(O)c3n2)c1O,n,n,n,55,n,64,n,59,85,x,n
O=C(c1ccc(Br)o1)N1CCCc2ccccc21,n,n,n,n,n,n,x,x,x,x,x
Cc1ccc(NC(=O)COc2ccccc2)c(NC(=O)c2ccco2)c1,n,n,n,n,n,n,x,x,x,x,x
CCc1ccc(-c2csc(NC(=O)C3=COCCO3)n2)cc1,n,60,n,n,n,n,n,n,73,n,n
Cc1ccnc(N2C(=O)c3ccccc3C2O)c1 (centres undefined),n,85,n,81,n,90,82,82,98,96,88
C=CCN1C=C/C(=C\C=C(C#N)C#N)c2ccccc21,n,n,n,n,n,n,x,x,x,x,x
COc1ccc(N2CCN(C(=O)c3ccc(Cl)c(S(=O)(=O)N4CCCC4)c3)CC2)cc1,n,n,n,n,n,n,x,x,x,x,x
CC1=C(C(=O)N2CCCCCC2)CC(CC(=O)NCCN2CCOCC2)C(=O)N1Cc1ccc(F)cc1 (centres undefined),x,x,n,x,n,x,x,x,x,x,x
Oc1c(/C=N/Nc2cccc3cccnc23)ccc2ccccc12,n,52,n,n,n,n,n,n,n,n,n
C[C@@H]1CCCCO[C@@H](CN(C)C(=O)c2ccncc2)[C@@H](C)CN([C@H](C)CO)C(=O)c2cc(NC(=O)Cc3ccccc3)ccc2O1,x,x,n,x,n,x,x,x,x,x,x
SMILES,Apaf1 inhib,SENP6 inh,SENP8 block-1,SENP8 block-2,SENP1 inh,SENP7 inh,SENP8 confirm,SENP6 confirm,SENP7 conf,Casp3 SENP sel,SENP luc ctr
CN1CCc2c(sc(NC(=O)CS(=O)(=O)c3ccccc3)c2C(N)=O)C1,n,n,n,n,n,n,x,x,x,x,x
Cc1cc(N2CCOCC2)n2ncc(-c3ccccc3)c2n1,n,n,n,n,n,57,55,55,84,63,n
O=C(O)c1ccc(C=NN2CCCCCC2)cc1,x,x,n,x,n,x,x,x,x,x,x
N=c1oc2ccccc2cc1C(=O)Nc1cccc(F)c1,n,65.7,n,55.8,n,92.1,n,n,n,62.4,n
COc1c(/C=N/NC(N)=S)c(C)nn1-c1ccccc1,n,n,n,69.7,n,n,n,n,n,n,n
Cc1ccc(Nc2nc(-c3ccccc3)cs2)nc1,n,n,n,91,n,89,85,97,102,84,72
COc1cc(/C=C(\C#N)c2nc3ccccc3s2)cc([N+](=O)[O-])c1O,n,n,n,n,n,n,x,x,x,x,x
O=C(Nc1ccc(Cl)cc1)C1=Cc2ccccc2OC1,n,66.1,n,n,n,n,52.6,62.0,86.7,n,n
O=C(Nc1ccc(O)cc1C(=O)O)c1cccc(Br)c1,n,95.5,n,87.9,n,83.1,93.5,92.2,98.5,90.4,91.5
Cc1cc(NC(=O)c2ccc3c(c2)OCO3)ccc1NC(=O)c1ccco1,n,91,n,91,n,92,n,90,100,96,90
N#Cc1ccc(NC(=S)NC(=O)C2CC2)cc1,x,x,n,x,n,x,x,x,x,x,x
Cc1ccc(N/C=C/C(=O)c2ccccc2)cc1Br,n,63,n,n,n,83,n,n,n,n,n
CC1CCCN(c2ncnc3c2cnn3-c2ccccc2)C1 (centres undefined),n,64,n,62,n,n,n,n,68,n,53
Cc1ccc(C(=O)CSc2ccccn2)cc1,n,69,n,51,n,51,n,n,n,76,68
O=c1c2ccccc2nc2oc3ccccc3n12,n,88.2,n,74.1,n,80.1,n,n,69.8,82.5,n
O=C(Nc1ccccc1Cl)Nc1ccnn1C1CCN(C(=O)C2CCOC2)CC1 (centres undefined),x,x,n,x,n,x,x,x,x,x,x
CCOC(=O)[C@]12CCC=C1N(Cc1ccccc1)C(=O)[C@H](CC(=O)NCc1ccccc1)C2,x,x,n,x,n,x,x,x,x,x,x
c1ccc(-c2cc(-c3ccccc3)on2)cc1,n,n,n,87,n,98,n,85,n,56,n
